Measurements gathered from unrelated publications.
Protocols differ between the studies behind these lines.
PMV: Plasmepsin V (PMV, Plasmodium falciparum, UniProt Q8I6Z5)
PADI1: Protein-arginine deiminase type-1 (PADI1, Homo sapiens, UniProt Q9ULC6)

Structure (SMILES)	target	test	setting	endpoint	value
Cc1ccccc1CNC(=O)[C@H]1N(C(=O)[C@@H](O)[C@H](Cc2ccccc2)NC(=O)c2cccc(O)c2C)CSC1(C)C	PMV	enzyme activity, inhibitor, fluorescence	10 µM	activity vs control	73%
COC(=O)[C@H](CCCNC(=N)N)NC(=O)c1ccccc1	PADI1	enzyme activity, substrate	–	Km	370 µM
Cc1cccc(C)c1OCC(=O)N[C@@H](Cc1ccccc1)[C@H](O)C(=O)N1CSC(C)(C)[C@H]1C(=O)N[C@H]1c2ccccc2C[C@H]1O	PMV	enzyme activity, inhibitor, fluorescence	10 µM	activity vs control	77%
Cc1nn(C)cc1-c1nc2c(N3CCN(Cc4ccc(Cl)cc4)CC3)c(Cl)cnc2[nH]1	Activin receptor type-1-like (ACVRL1, Homo sapiens, UniProt P37023)	binding, competition with immobilised ligand	1 µM	remaining binding	100%
Nc1ncc(-c2nc(N3CCOCC3)nc(N3CCOCC3)n2)c(C(F)F)n1	Phosphatidylinositol 4,5-bisphosphate 3-kinase catalytic subunit alpha isoform (PIK3CA, Homo sapiens, UniProt P42336, H1047L)	binding, competition with immobilised ligand	10 µM	remaining binding	0%
C#Cc1n[nH]c2c(-c3cn(C(C)c4ccccn4)c(=O)[nH]c3=O)cc(F)cc12 (stereo not shown)	Dual specificity tyrosine-phosphorylation-regulated kinase 2 (DYRK2, Homo sapiens, UniProt Q92630)	enzyme activity, inhibitor	1 µM	inhibition	-7.1%
CC(C)C[C@H](CC(=O)NO)C(=O)N[C@H](C(=O)N[C@@H](C)C(=O)NCCN)C(C)(C)C	Disintegrin and metalloproteinase domain-containing protein 17 (ADAM17, Homo sapiens, UniProt P78536)	enzyme activity, inhibitor	1 µM	inhibition	13%
COc1ncccc1-c1cnn2ccc(N3CCN(C(=O)OC(C)C)CC3)nc12	Serine/threonine-protein kinase 32B (STK32B, Homo sapiens, UniProt Q9NY57)	binding, competition with immobilised ligand	1 µM	remaining binding	98%
CCN(CC)CCCC[C@H](NC(=O)[C@H](CC(C)C)NC(=O)[C@H](C)NC(=O)[C@H](Cc1ccccc1)NC(=O)c1ccc(C(C)(C)C)cc1)C(=O)N[C@@H](CO)C(=O)OC	ATPase family AAA domain-containing protein 2, bromodomain (ATAD2, Homo sapiens, UniProt Q6PL18)	thermal stability, DSF	25 µM	ΔTm	-0.62 °C
CCOC(=O)[C@H](CCCN=C(N)N)NC(=O)c1ccccc1	PADI1	enzyme activity, substrate	–	Km	190 µM
